Laboratory results from ChEMBL document CHEMBL5058577, “EUbOPEN Chemogenomics Library 2 (Multiplex)” (2022).

System: Fibroblast
Test: Multiplex assay against human fibroblast
Type: toxicity, cell-based
Outline: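 Compound was added to live cells that had been stained at seeding with Hoechst33342, BioTracker Green Microtubule Cytoskeleton Dye, MitoTracker Red and Annexin V Alexa Fluor 680, and imaging followed on a CQ1 microscope at 37°C and 5% CO2. CellPathfinder machine-learning gating divided cells into Hoechst high-intensity objects or normal cells, normal cells into healthy, pyknosed or fragmented nuclei, and pyknosed cells into mitotic or apoptotic. Tubulin, mitochondrial-mass and membrane-permeability phenotypes are per cents of healthy-nucleus cells.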

[1] = 12 h, 1 µM, compound concentration 1 uM, replicate 1
[2] = 12 h, 1 µM, compound concentration 1 uM, replicate 2
[3] = 12 h, 10 µM, compound concentration 10 uM, replicate 1
[4] = 12 h, 10 µM, compound concentration 10 uM, replicate 2
[5] = 24 h, 1 µM, compound concentration 1 uM, replicate 1
[6] = 24 h, 1 µM, compound concentration 1 uM, replicate 2
[7] = 24 h, 10 µM, compound concentration 10 uM, replicate 1
[8] = 24 h, 10 µM, compound concentration 10 uM, replicate 2
[9] = 48 h, 1 µM, compound concentration 1 uM, replicate 1
[10] = 48 h, 1 µM, compound concentration 1 uM, replicate 2
[11] = 48 h, 10 µM, compound concentration 10 uM, replicate 1
[12] = 48 h, 10 µM, compound concentration 10 uM, replicate 2

## CCc1nn2c(C)cc(C)nc2c1Cc1ccc(-c2nnc(C3CCNCC3)o2)cc1
[1]
  Population Apoptotic (%): 34%
  Population Fragmented Nuclei (%): 17%
  Population Healthy Nuclei (%): 63%
  Population Hoechst High Intensity Objects (%): 2%
  Population Membrane Permeable-Phenotype (%): 2%
  Population Mitochondria Different-Phenotype (%): 5%
  Population Mitotic Cells (%): 65%
  Population Normal (%): 97%
  Population Pyknosed Nuclei (%): 19%
  Population Tubulin-Different-Phenotype (%): 35%
  Total Cell Count: 153
[2]
  Population Apoptotic (%): 45%
  Population Fragmented Nuclei (%): 19%
  Population Healthy Nuclei (%): 46%
  Population Hoechst High Intensity Objects (%): 6%
  Population Mitochondria Different-Phenotype (%): 13%
  Population Mitotic Cells (%): 54%
  Population Normal (%): 93%
  Population Pyknosed Nuclei (%): 33%
  Population Tubulin-Different-Phenotype (%): 62%
  Total Cell Count: 167
[3]
  Population Apoptotic (%): 51%
  Population Fragmented Nuclei (%): 19%
  Population Healthy Nuclei (%): 62%
  Population Hoechst High Intensity Objects (%): 5%
  Population Membrane Permeable-Phenotype (%): 0%
  Population Mitochondria Different-Phenotype (%): 19%
  Population Mitotic Cells (%): 48%
  Population Normal (%): 94%
  Population Pyknosed Nuclei (%): 18%
  Population Tubulin-Different-Phenotype (%): 72%
  Total Cell Count: 188
[4]
  Population Apoptotic (%): 14%
  Population Fragmented Nuclei (%): 38%
  Population Healthy Nuclei (%): 44%
  Population Hoechst High Intensity Objects (%): 3%
  Population Membrane Permeable-Phenotype (%): 5%
  Population Mitochondria Different-Phenotype (%): 14%
  Population Mitotic Cells (%): 85%
  Population Normal (%): 96%
  Population Pyknosed Nuclei (%): 17%
  Population Tubulin-Different-Phenotype (%): 79%
  Total Cell Count: 162
[5]
  Population Apoptotic (%): 52%
  Population Fragmented Nuclei (%): 17%
  Population Healthy Nuclei (%): 68%
  Population Hoechst High Intensity Objects (%): 1%
  Population Membrane Permeable-Phenotype (%): 0%
  Population Mitochondria Different-Phenotype (%): 3%
  Population Mitotic Cells (%): 47%
  Population Normal (%): 98%
  Population Pyknosed Nuclei (%): 13%
  Population Tubulin-Different-Phenotype (%): 35%
  Total Cell Count: 153
[6]
  Population Apoptotic (%): 56%
  Population Fragmented Nuclei (%): 26%
  Population Healthy Nuclei (%): 49%
  Population Hoechst High Intensity Objects (%): 7%
  Population Membrane Permeable-Phenotype (%): 6%
  Population Mitochondria Different-Phenotype (%): 15%
  Population Mitotic Cells (%): 43%
  Population Normal (%): 92%
  Population Pyknosed Nuclei (%): 23%
  Population Tubulin-Different-Phenotype (%): 65%
  Total Cell Count: 177
[7]
  Population Apoptotic (%): 53%
  Population Fragmented Nuclei (%): 17%
  Population Healthy Nuclei (%): 64%
  Population Hoechst High Intensity Objects (%): 9%
  Population Membrane Permeable-Phenotype (%): 0%
  Population Mitochondria Different-Phenotype (%): 22%
  Population Mitotic Cells (%): 46%
  Population Normal (%): 90%
  Population Pyknosed Nuclei (%): 17%
  Population Tubulin-Different-Phenotype (%): 79%
  Total Cell Count: 185
[8]
  Population Apoptotic (%): 56%
  Population Fragmented Nuclei (%): 40%
  Population Healthy Nuclei (%): 42%
  Population Hoechst High Intensity Objects (%): 3%
  Population Membrane Permeable-Phenotype (%): 11%
  Population Mitochondria Different-Phenotype (%): 16%
  Population Mitotic Cells (%): 44%
  Population Normal (%): 96%
  Population Tubulin-Different-Phenotype (%): 80%
  Total Cell Count: 151
[9]
  Population Apoptotic (%): 76%
  Population Fragmented Nuclei (%): 21%
  Population Healthy Nuclei (%): 70%
  Population Hoechst High Intensity Objects (%): 4%
  Population Membrane Permeable-Phenotype (%): 1%
  Population Mitochondria Different-Phenotype (%): 2%
  Population Mitotic Cells (%): 23%
  Population Normal (%): 95%
  Population Pyknosed Nuclei (%): 7%
  Population Tubulin-Different-Phenotype (%): 32%
  Total Cell Count: 172
[10]
  Population Apoptotic (%): 62%
  Population Fragmented Nuclei (%): 30%
  Population Healthy Nuclei (%): 54%
  Population Membrane Permeable-Phenotype (%): 3%
  Population Mitochondria Different-Phenotype (%): 12%
  Population Mitotic Cells (%): 37%
  Population Pyknosed Nuclei (%): 14%
  Population Tubulin-Different-Phenotype (%): 54%
  Total Cell Count: 168
[11]
  Population Apoptotic (%): 84%
  Population Fragmented Nuclei (%): 23%
  Population Healthy Nuclei (%): 62%
  Population Hoechst High Intensity Objects (%): 9%
  Population Membrane Permeable-Phenotype (%): 0%
  Population Mitochondria Different-Phenotype (%): 16%
  Population Mitotic Cells (%): 15%
  Population Normal (%): 90%
  Population Pyknosed Nuclei (%): 13%
  Population Tubulin-Different-Phenotype (%): 73%
  Total Cell Count: 208
[12]
  Population Apoptotic (%): 54%
  Population Fragmented Nuclei (%): 45%
  Population Healthy Nuclei (%): 47%
  Population Hoechst High Intensity Objects (%): 2%
  Population Membrane Permeable-Phenotype (%): 2%
  Population Mitochondria Different-Phenotype (%): 17%
  Population Mitotic Cells (%): 45%
  Population Normal (%): 97%
  Population Pyknosed Nuclei (%): 7%
  Population Tubulin-Different-Phenotype (%): 78%
  Total Cell Count: 161
